# Data reported in ChEMBL document CHEMBL5108071, “Potent and Specific Activators for Mitochondrial Sirtuins Sirt3 and Sirt5” (J Med Chem, 2022).
# Activity calls are given as the source filed them. The calls are words filed in the database; no cut-off is given here.
# Assays:
# [1] = biological target: T1, NAD-dependent protein deacetylase sirtuin-1 (Homo sapiens) (UniProt Q96EB6); test: Activation of N-terminal his-tagged human SIRT1 expressed in Escherichia coli assessed as fold activation at 10 to 100 uM using p53-acK381 as substrate in presence of NAD+; settings: filed as activator, dose 10-100 µM
# T1 sequence (whole entry): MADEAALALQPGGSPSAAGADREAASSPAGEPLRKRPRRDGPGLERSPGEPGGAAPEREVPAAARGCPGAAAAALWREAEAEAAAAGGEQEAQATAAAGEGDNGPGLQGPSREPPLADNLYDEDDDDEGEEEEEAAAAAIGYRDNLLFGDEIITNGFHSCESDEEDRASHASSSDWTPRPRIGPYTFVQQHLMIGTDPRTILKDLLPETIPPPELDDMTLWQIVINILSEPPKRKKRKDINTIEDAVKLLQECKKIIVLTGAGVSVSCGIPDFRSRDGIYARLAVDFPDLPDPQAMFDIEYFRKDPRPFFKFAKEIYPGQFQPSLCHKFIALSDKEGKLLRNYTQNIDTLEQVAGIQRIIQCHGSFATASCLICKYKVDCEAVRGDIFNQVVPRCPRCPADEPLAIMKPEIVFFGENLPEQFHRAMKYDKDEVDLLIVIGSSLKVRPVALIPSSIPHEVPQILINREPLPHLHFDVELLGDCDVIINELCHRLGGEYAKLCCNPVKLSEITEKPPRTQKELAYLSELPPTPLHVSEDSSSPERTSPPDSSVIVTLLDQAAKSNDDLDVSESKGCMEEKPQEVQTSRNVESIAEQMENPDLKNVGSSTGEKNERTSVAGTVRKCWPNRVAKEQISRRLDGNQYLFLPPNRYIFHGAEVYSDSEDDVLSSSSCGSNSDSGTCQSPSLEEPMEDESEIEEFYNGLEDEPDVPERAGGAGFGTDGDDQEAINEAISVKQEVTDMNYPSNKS
# Summary of the method: (§1)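 Coupled enzymatic deacylation assay (nicotinamidase/GDH-coupled, continuous): 1.5 μM recombinant Sirtuin (expressed in E. coli, Ni-NTA purified, tag removed, size-exclusion purified) with 50 μM substrate peptide and 100 μM NAD+, without or with 10 μM or 100 μM 1,4-DHP, 5% final DMSO. Activity expressed relative to no-compound control.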
# [2] = biological target: T2, NAD-dependent protein deacetylase sirtuin-3, mitochondrial (Homo sapiens) (UniProt Q9NTG7); test: Activation of N-terminal his-tagged human SIRT3 (114 to 380 residues) expressed in Escherichia coli assessed as fold activation at 100 uM using ACS2-acK642 as substrate in presence of NAD+; settings: filed as activator
# T2 sequence (whole entry): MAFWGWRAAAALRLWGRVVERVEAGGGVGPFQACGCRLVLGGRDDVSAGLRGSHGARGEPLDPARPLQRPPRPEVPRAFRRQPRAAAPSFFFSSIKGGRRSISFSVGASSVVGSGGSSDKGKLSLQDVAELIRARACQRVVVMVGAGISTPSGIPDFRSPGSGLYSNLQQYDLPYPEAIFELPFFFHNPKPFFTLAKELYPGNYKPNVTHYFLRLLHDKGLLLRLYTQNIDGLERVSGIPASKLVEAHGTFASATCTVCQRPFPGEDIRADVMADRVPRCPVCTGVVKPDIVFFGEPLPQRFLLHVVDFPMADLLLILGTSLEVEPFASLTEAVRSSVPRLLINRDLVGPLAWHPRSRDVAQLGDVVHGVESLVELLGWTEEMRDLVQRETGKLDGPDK
# Summary of the method: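 Coupled continuous enzymatic assay (nicotinamidase/GDH-linked): 1.5 µM purified Sirt3 with 50 µM ACS2-acK642 peptide and 100 µM NAD+, compound at 10 µM, 100 µM or titrated, 5% DMSO final; fold deacetylation versus no-compound control.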
# [3] = biological target: NAD-dependent protein deacylase sirtuin-5, mitochondrial (Homo sapiens) (UniProt Q9NXA8); test: Activation of N-terminal his-tagged human SIRT5 (34 to 302 residues) expressed in Escherichia coli assessed as fold activation at 10 to 100 uM using CPS1-succ537 as substrate in presence of NAD+; settings: filed as activator, dose 10-100 µM; summary of the method: as §1
# Target sequence in this assay (Q9NXA8 37-310 limits assumed): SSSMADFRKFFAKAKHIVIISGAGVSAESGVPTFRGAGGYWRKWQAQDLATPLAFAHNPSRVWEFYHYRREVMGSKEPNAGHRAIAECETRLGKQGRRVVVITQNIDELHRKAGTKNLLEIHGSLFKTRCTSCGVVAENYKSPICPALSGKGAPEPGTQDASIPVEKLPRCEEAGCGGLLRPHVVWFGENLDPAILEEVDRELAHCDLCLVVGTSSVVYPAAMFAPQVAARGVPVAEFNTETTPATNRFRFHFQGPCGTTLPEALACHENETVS
# [4] = biological target: T1, NAD-dependent protein deacetylase sirtuin-1 (Homo sapiens); test: Activation of N-terminal his-tagged human SIRT1 expressed in Escherichia coli at 10 to 100 uM using p53-acK381 as substrate in presence of NAD+; settings: filed as activator, dose 10-100 µM
# Summary of the method: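 Compound titration in the nicotinamidase/GDH-coupled deacylation assay. 1.5 μM recombinant Sirt1 (E. coli-expressed, Ni-NTA purified, tag removed, size-exclusion purified) was used with 50 μM p53-acK381 peptide and 100 μM NAD+. 1,4-DHP was added at the indicated concentrations in 5% final DMSO.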
# [5] = biological target: NAD-dependent protein deacylase sirtuin-5, mitochondrial (Homo sapiens) (UniProt Q9NXA8); test: Activation of N-terminal his-tagged human SIRT5 (34 to 302 residues) expressed in Escherichia coli assessed as fold activation at 100 uM using CPS1-succ537 as substrate in presence of NAD+; settings: filed as activator; summary of the method: as §1
# Target sequence in this assay (Q9NXA8 37-310 limits assumed): as above
# [6] = biological target: T2, NAD-dependent protein deacetylase sirtuin-3, mitochondrial (Homo sapiens); test: Inhibition of N-terminal his-tagged human SIRT3 (114 to 380 residues) expressed in Escherichia coli at 100 uM using ACS2-acK642 as substrate in presence of NAD+ relative to control; summary of the method: as §1
# [7] = biological target: T3, NAD-dependent protein deacetylase sirtuin-2 (Homo sapiens) (UniProt Q8IXJ6); test: Inhibition of N-terminal SUMO-tagged human SIRT2 (43 to 356 residues) expressed in Escherichia coli at 100 uM using acetylated alpha tubulin-K25 as substrate in presence of NAD+ relative to control; summary of the method: as §1
# T3 sequence (whole entry): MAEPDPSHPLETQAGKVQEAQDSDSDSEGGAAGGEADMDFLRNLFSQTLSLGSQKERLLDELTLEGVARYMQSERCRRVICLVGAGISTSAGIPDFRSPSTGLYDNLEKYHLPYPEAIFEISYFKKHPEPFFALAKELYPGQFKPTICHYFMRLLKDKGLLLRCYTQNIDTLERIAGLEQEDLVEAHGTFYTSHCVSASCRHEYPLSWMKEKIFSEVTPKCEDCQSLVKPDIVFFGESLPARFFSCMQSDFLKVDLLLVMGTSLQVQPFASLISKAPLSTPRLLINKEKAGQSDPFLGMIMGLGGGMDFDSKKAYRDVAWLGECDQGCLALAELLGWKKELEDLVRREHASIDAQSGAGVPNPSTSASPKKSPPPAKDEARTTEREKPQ
# [8] = biological target: NAD-dependent protein deacylase sirtuin-5, mitochondrial (Homo sapiens) (UniProt Q9NXA8); test: Activation of N-terminal his-tagged human SIRT5 (34 to 302 residues) expressed in Escherichia coli assessed as fold activation at 10 uM using CPS1-succ537 as substrate in presence of NAD+; settings: filed as activator; summary of the method: as §1
# Target sequence in this assay (Q9NXA8 37-310 limits assumed): as the sequence (Q9NXA8 37-310 limits assumed) above
# [9] = biological target: NAD-dependent protein deacylase sirtuin-5, mitochondrial (Homo sapiens) (UniProt Q9NXA8); test: Activation of SIRT5 in human S2-013 cells assessed as decrease in GOT1 acetylation at 20 uM incubated for 24 hrs by Western blot analysis; settings: filed as activator
# Target sequence in this assay (Q9NXA8 whole entry, looked up, the tested form may be a part): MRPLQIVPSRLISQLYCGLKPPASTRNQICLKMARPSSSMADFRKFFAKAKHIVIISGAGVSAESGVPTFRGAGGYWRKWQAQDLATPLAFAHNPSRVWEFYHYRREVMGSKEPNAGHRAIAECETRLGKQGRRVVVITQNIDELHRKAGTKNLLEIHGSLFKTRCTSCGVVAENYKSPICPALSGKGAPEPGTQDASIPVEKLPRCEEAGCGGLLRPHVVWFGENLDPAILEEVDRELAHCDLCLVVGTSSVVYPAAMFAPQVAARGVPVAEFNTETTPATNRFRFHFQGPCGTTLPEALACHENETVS
# [10] = biological target: NAD-dependent protein deacylase sirtuin-5, mitochondrial (Homo sapiens) (UniProt Q9NXA8); test: Activation of N-terminal his-tagged human SIRT5 (34 to 302 residues) expressed in Escherichia coli assessed as desuccinylation of substrate at 100 uM using CPS1-succ537 as substrate in presence of NAD+ by Mass spectrometry analysis; settings: filed as activator
# Summary of the method: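 MS-based desuccinylation assay: same components as coupled assay (1.5 μM Sirt5, 50 μM CPS1-succK537 peptide, 100 μM NAD+, 5% DMSO) but in 50 mM Na-phosphate pH 7.8 with 0.05 μg/μL PNCA to remove nicotinamide; compound at 100 μM; product and substrate peptides quantified by mass spectrometry.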
# Target sequence in this assay (Q9NXA8 37-310 limits assumed): as the sequence (Q9NXA8 37-310 limits assumed) above
# [11] = biological target: NAD-dependent protein deacylase sirtuin-5, mitochondrial (Homo sapiens) (UniProt Q9NXA8); test: Activation of SIRT5 in human CAPAN-1 cells assessed as decrease in GOT1 acetylation at 20 uM incubated for 24 hrs by Western blot analysis; settings: filed as activator
# Target sequence in this assay (Q9NXA8 whole entry, looked up, the tested form may be a part): as the sequence (Q9NXA8 whole entry, looked up, the tested form may be a part) above
# [12] = biological target: NAD-dependent protein deacylase sirtuin-5, mitochondrial (Homo sapiens) (UniProt Q9NXA8); test: Activation of human recombinant SIRT5 assessed as decrease in PDHA1-succinylation at 100 uM by Western blot analysis; settings: filed as activator
# Target sequence in this assay (Q9NXA8 whole entry, looked up, the tested form may be a part): as above
# [13] = biological target: NAD-dependent protein deacylase sirtuin-5, mitochondrial (Homo sapiens) (UniProt Q9NXA8); test: Activation of SIRT5 in human MDA-MB-231 cells assessed as decrease in GLS activity at 50 uM using TMP substrate incubated for 4 to 24 hrs; settings: filed as activator, time 4-24 hrs
# Target sequence in this assay (Q9NXA8 whole entry, looked up, the tested form may be a part): as above
# [14] = biological target: T1, NAD-dependent protein deacetylase sirtuin-1 (Homo sapiens); test: Activation of N-terminal his-tagged human SIRT1 expressed in Escherichia coli assessed as fold activation at 100 uM using p53-acK381 as substrate in presence of NAD+; settings: filed as activator; summary of the method: as §1
# [15] = biological target: T3, NAD-dependent protein deacetylase sirtuin-2 (Homo sapiens); test: Activation of N-terminal SUMO-tagged human SIRT2 (43 to 356 residues) expressed in Escherichia coli assessed as deacetylation of substrate at 100 uM using acetylated alpha tubulin-K2 as substrate in presence of NAD+; settings: filed as activator; summary of the method: as §1
structure (smiles),measurement,setting,value
CCOC(=O)C1=CN(Cc2ccccc2)C=C(C(=O)OCC)C1c1ccccc1,fold change (FC),[1],1.5
same,fold change (FC),[2],2
CCOC(=O)C1=CN(C(=O)c2ccccc2)C=C(C(=O)OCC)C1c1ccco1,fold change (FC),[3],2
CCOC(=O)C1=CN(Cc2cc(OC)c(OC)c(OC)c2)C=C(C(=O)OCC)C1c1ccccc1,Activity,[4],Active
CCOC(=O)C1=CN(Cc2ccccc2)C=C(C(=O)OCC)C1c1cc2ccccc2s1,fold change (FC),[5],2
CCOC(=O)C1=CN(Cc2ccccc2)C=C(C(=O)OCC)C1c1ccco1,fold change (FC),[1],1.5
CCOC(=O)C1=CN(C(=O)c2ccccc2)C=C(C(=O)OCC)C1c1ccc(C)cc1,fold change (FC),[5],2
CCOC(=O)C1=CN(C(=O)c2ccccc2)C=C(C(=O)OCC)C1c1ccoc1,fold change (FC),[3],3
same,Activity,[4],Active
CCOC(=O)C1=CN(C(=O)c2ccccc2)C=C(C(=O)OCC)C1c1ccccc1Cl,fold change (FC),[5],2
CCOC(=O)C1=CN(Cc2ccccc2)C=C(C(=O)OCC)C1c1cccc2ccccc12,fold change (FC),[5],2
CCOC(=O)C1=CN(Cc2ccccc2)C=C(C(=O)OCC)C1c1cncs1,inhibition,[6],60%
same,inhibition,[7],75%
CCOC(=O)C1=CN(C(=O)c2ccc3ccccc3c2)C=C(C(=O)OCC)C1c1ccccc1,fold change (FC),[1],1.5
CCOC(=O)C1=CN(C(=O)c2cc(OC)c(OC)c(OC)c2)C=C(C(=O)OCC)C1c1cccc(Cl)c1,Activity,[4],Active
CCOC(=O)C1=CN(C(=O)c2cc(OC)c(OC)c(OC)c2)C=C(C(=O)OCC)C1c1cccc(C)c1,Activity,[4],Active
CCOC(=O)C1=CN(C(=O)c2ccccc2)C=C(C(=O)OCC)C1c1ccc(OC)cc1,fold change (FC),[1],1.5
same,fold change (FC),[8],1.2
CCOC(=O)C1=CN(C(=O)c2ccccc2)C=C(C(=O)OCC)C1c1ccsc1,fold change (FC),[3],3
same,Activity,[9],Active
same,Activity,[10],Active
same,Activity,[11],Active
same,Activity,[12],Active
same,Activity,[13],Active
CCOC(=O)C1=CN(C(=O)c2cnccn2)C=C(C(=O)OCC)C1c1ccccc1,fold change (FC),[8],1.2
same,fold change (FC),[5],2
CCOC(=O)C1=CN(Cc2ccccc2)C=C(C(=O)OCC)C1c1ccsc1,fold change (FC),[1],1.5
CCOC(=O)C1=CN(C(=O)c2cc(OC)c(OC)c(OC)c2)C=C(C(=O)OCC)C1c1ccoc1,fold change (FC),[3],2
same,fold change (FC),[14],2.5
same,Activity,[15],Active
CCOC(=O)C1=CN(Cc2ccccc2)C=C(C(=O)OCC)C1c1ccc2ccccc2c1,fold change (FC),[8],1.2
same,fold change (FC),[5],2
CCOC(=O)C1=CN(C(=O)c2ccccc2)C=C(C(=O)OCC)C1c1cccc(Cl)c1,Activity,[9],Active
same,fold change (FC),[8],1.2
same,Activity,[11],Active
same,Activity,[12],Active
same,fold change (FC),[5],2
CCOC(=O)C1=CN(C(=O)c2ccccc2)C=C(C(=O)OCC)C1c1ccc(Cl)cc1,fold change (FC),[8],1.2
same,fold change (FC),[5],2
CCOC(=O)C1=CN(C(=O)c2ccccc2)C=C(C(=O)OCC)C1c1cccc(OC)c1,fold change (FC),[8],1.2
same,fold change (FC),[5],2
CCOC(=O)C1=CN(C(=O)c2cccc3ccccc23)C=C(C(=O)OCC)C1c1ccccc1,fold change (FC),[5],2
CCOC(=O)C1=CN(C(=O)c2ccccc2)C=C(C(=O)OCC)C1c1ccccc1OC,fold change (FC),[5],2
CCOC(=O)C1=CN(Cc2cc(OC)c(OC)c(OC)c2)C=C(C(=O)OCC)C1c1cnc2ccccc2c1,Activity,[4],Active
CCOC(=O)C1=CN(C(=O)c2cnc3ccccc3n2)C=C(C(=O)OCC)C1c1ccccc1,fold change (FC),[1],1.5
same,fold change (FC),[8],1.2
same,fold change (FC),[5],2
CCOC(=O)C1=CN(C(=O)c2cc(OC)c(OC)c(OC)c2)C=C(C(=O)OCC)C1c1ccc(CN2CCN(C)CC2)cc1,fold change (FC),[3],2
same,fold change (FC),[14],2.5
CCOC(=O)C1=CN(C(=O)c2cc(OC)c(OC)c(OC)c2)C=C(C(=O)OCC)C1c1ccsc1,fold change (FC),[14],2.5
CCOC(=O)C1=CN(Cc2ccccc2)C=C(C(=O)OCC)C1c1ccc(-c2ccccc2)cc1,fold change (FC),[5],2
CCOC(=O)C1=CN(C(=O)c2cc(OC)c(OC)c(OC)c2)C=C(C(=O)OCC)C1c1ccco1,fold change (FC),[3],2
same,fold change (FC),[14],2.5
same,Activity,[15],Active
CCOC(=O)C1=CN(C(=O)c2cc(OC)c(OC)c(OC)c2)C=C(C(=O)OCC)C1c1cccc(F)c1,Activity,[4],Active
